IMP-1 inhibitor: inhibitors of Pseudomonas aeruginosa IMP-1 metallo-beta-lactamase | 290,000 compounds, 0.45% hits | AID 1556 | purified IMP-1, nitrocefin hydrolysis, epi-absorbance fluorescence | inhibition, % at 5.6 µM;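 active = inhibition above the mean plus 3 SD of all compounds in the same screening run, cut at about 4.5% in these data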;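 also: 0% = IMP-1 with DMSO and 100% = DMSO wells lacking enzyme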
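Assay system: purified recombinant IMP-1 beta-lactamase. Input: IMP-1 0.2 nM before substrate addition. Buffer or medium: Zinc- and detergent-supplemented HEPES buffer, pH 7.1. Schedule: 25 °C, 15 min preincubation, 25 min reaction. Signal: Epi-absorbance fluorescence, 480 nm excitation, 530 nm emission. Evaluation: percent inhibition from optical density relative to buffer-blank wells.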
HTR2A ag: mouse HTR2A agonism via beta-arrestin recruitment. P35363. CHO-K1 mHTR2A beta-arrestin complementation, luminescence; percent of 30 µM serotonin response. 360,000 compounds, 0.66% hits. activation, % at 7.6 µM;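 active = activation above a run cutoff, the mean activation of all tested compounds plus 3 SD, cut at about 14% in these data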;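 also: 0% = plate median of compound wells and 100% = 30 µM serotonin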
Target sequence (P35363 whole entry, looked up): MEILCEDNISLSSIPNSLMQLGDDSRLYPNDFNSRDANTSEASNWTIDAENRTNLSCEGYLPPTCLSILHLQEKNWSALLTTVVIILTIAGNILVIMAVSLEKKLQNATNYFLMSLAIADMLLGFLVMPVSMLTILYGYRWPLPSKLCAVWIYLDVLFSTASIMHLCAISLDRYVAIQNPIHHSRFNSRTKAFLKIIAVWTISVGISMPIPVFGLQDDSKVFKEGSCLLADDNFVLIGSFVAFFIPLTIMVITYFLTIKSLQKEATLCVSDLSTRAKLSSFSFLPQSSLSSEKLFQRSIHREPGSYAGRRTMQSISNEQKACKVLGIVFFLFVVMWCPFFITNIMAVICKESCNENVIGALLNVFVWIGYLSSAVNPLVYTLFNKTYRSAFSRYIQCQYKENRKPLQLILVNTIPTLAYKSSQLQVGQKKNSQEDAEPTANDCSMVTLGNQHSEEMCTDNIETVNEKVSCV
VIM-2 inhibitor: inhibitors of Pseudomonas aeruginosa VIM-2 metallo-beta-lactamase; purified VIM-2, nitrocefin hydrolysis, epi-absorbance fluorescence; inhibition, % at 5.6 µM; 290,000 compounds, 0.89% hits; AID 1527;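 active = inhibition above the mean of all tested compounds plus 3 SD, cutoff set per screening run, cut at about 7.5% in these data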;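 also: red hydrolysis product quenches plate fluorescence so inhibitors raise well fluorescence; 0% = enzyme with DMSO and 100% = DMSO without enzyme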
dFosB act: mouse delta FosB homodimer activation | purified delta FosB, TAMRA-CDK5 oligo fluorescence polarization; percent of positive-control signal above neutral wells | activation, % at 25 µM | 340,000 compounds, 0.99% hits | P13346 | AID 493131;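 active = mean activation above about 17%, with every replicate also reaching it, limit read from the data, passing the limit was not always enough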
OPRM1 ag: OPRM1 agonism in mouse HTR2A counterscreen; shares compounds with HTR2A ag; 2,300 compounds, 5.3% hits; U2OS OPRM1 beta-arrestin PathHunter, luminescence; DMSO 0%, DAMGO 9.3 µM 100%; activation, % at 9.3 µM; AID 624380;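 active = mean activation above the mean of DMSO-only wells plus 3 SD, cut at about 0.5% in these data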
HTR2A ag conf: mouse HTR2A agonism confirmed. shares compounds with HTR2A ag. CHO-K1 PathHunter beta-arrestin recruitment, luminescence; DMSO 0%, 30 µM serotonin 100%. activation, % at 7.6 µM. 2,300 compounds, 19% hits;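 active = mean activation across triplicates above the hit threshold derived in the original primary screen, cut at about 15% in these data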
Starred values were filed as active, the others as inactive; . = no result shown. An excerpt weighted towards active compounds, which were near 2.5% of everything screened.

SMILES	IMP-1 inhibitor	HTR2A ag	VIM-2 inhibitor	dFosB act	OPRM1 ag	HTR2A ag conf
CC(C)(C)OC(=O)NCCCCCc1cn([C@@H](CO)C(=O)NCCCCCCCCCCC(=O)N2CCN(C(=O)OC(C)(C)C)CC2)nn1	.	14.9*	.	-19.3	-0.1	18.9*
O=C(NC1CCCCC1)C(c1cccnc1)N(C(=O)CCl)c1cccc(Cl)c1 (stereo not drawn)	-0.9	0.7	-3.0	8.9	.	.
CCOC(=O)C1CC2CC(C1)CN(C(=O)C1CCCCC1)C2 (stereo not drawn)	-2.6	0.3	-2.6	-1.1	.	.
COc1ccc(-c2ccc(C(=O)NCc3ccc(C(F)(F)F)cc3)c3occc23)c(C)c1	.	2.2	.	.	.	.
COc1ccccc1NC(=S)N(CCc1c(C)[nH]c2ccccc12)Cc1cccs1	-1.6	15.6*	-2.5	-9.8	-0.6	-4.6
CC1=C(C(=O)N(C(C)C)C(C)C)CC(CC(=O)NCCN2CCOCC2)C(=O)N1CCC1=CCCCC1 (stereo not drawn)	.	15.8*	.	.	-0.3	-4.1
COc1cc(/C=C(/C#N)c2nc3ccccc3[nH]2)ccc1OCc1ccc(C(=O)O)o1	0.7	19.2*	-2.6	-30.6	1.7*	-2.1
Cc1cc2c(=O)[nH]c(N)nc2[nH]1	.	16.2*	.	.	-0.2	0.6
COc1ccccc1CNCC(=O)Nc1ccc(C#N)cc1	0.6	0.4	-0.1	-3.9	.	.
COc1ccc(CNC(=O)CN(C(=O)CCC(=O)Nc2ccccn2)c2ccc(C)cc2)cc1	-4.0	29.7*	-2.6	-9.2	-0.7	-5.0
COc1cc(C2N(c3ccc(Cl)cc3)C(=O)C3CCCN32)cc(OC)c1OC (stereo not drawn)	-3.7	4.8	-3.1	-7.9	.	.
O=C(O)c1ccc(CNC(=O)c2ccc3c(c2)C(=O)N(Cc2cccnc2)C3=O)cc1	-3.0	2.7	-2.9	-4.3	.	.
O=C(Cc1cccc(C(F)(F)F)c1)NCc1cccc(Cl)c1	-1.8	25.4*	-2.5	-2.1	-0.5	-6.3
COc1ccc(-c2cccc(NS(=O)(=O)c3cccc([N+](=O)[O-])c3)c2)nn1	.	17.5*	.	-6.9	-0.4	-2.8
C#CCOCCOCCOCCNc1nc(N2CCOCC2)nc(N2CCN(C(=O)CCCCCCCCCCNC(=O)[C@@H](CCC(=O)O)n3cc(CCCCCN)nn3)CC2)n1	.	15.4*	.	0.5	-0.7	-2.0
O=C(NCc1ccccn1)c1ccccc1OCc1ccccc1Cl	.	23.6*	.	.	-0.4	-6.3
OC(COCc1cccs1)CN1CCN(c2ccccc2Cl)CC1 (stereo not drawn)	-2.6	-7.0	1.1	2.1	.	.
COC(=O)[C@@]1(Cc2ccc(OC)cc2)[C@@H]2[C@@H](CC(=O)[C@H]2CC(=O)C(=O)N(C)C)CN1C(=O)c1ccccc1	1.7	18.1*	-1.1	-4.9	-0.8	-2.1
CCC(=O)N1CCCC(C)(C(=O)Nc2ccc(C)c(C)c2)C1 (stereo not drawn)	.	17.4*	.	.	-0.2	-1.3
O=C(CCN1CCCCO1)N1CCCC(Nc2ccc(F)cc2)C1 (stereo not drawn)	-2.3	-1.8	-1.6	2.9	.	.
COC(=O)c1c(NC(=O)CSc2ncn[nH]2)sc(C)c1C	.	5.0	.	-4.9	.	.
O=C(c1ccco1)N1CCN(c2nc3ccsc3c(=O)s2)CC1	-2.1	42.0*	4.4	-15.0	-0.7	9.4
CSc1nc(NCc2ccccc2)c2c3c(sc2n1)CN(C)CC3	-0.4	-10.8	3.6	1.8	.	.
COc1ccccc1NS(=O)(=O)c1cccc(C(=O)NNC(=O)c2ccc(O)c(Cl)c2)c1	.	15.8*	.	-5.8	-0.5	-3.0
CCC(=O)NCc1csc(-c2cccs2)n1	0.1	38.6*	-0.2	-1.4	-0.6	-1.9
SMILES	IMP-1 inhibitor	HTR2A ag	VIM-2 inhibitor	dFosB act	OPRM1 ag	HTR2A ag conf
Fc1ccc(CN2CCN(c3ncccn3)CC2)cc1	0.1	22.6*	-2.6	-6.5	1.3*	142.0*
CC(=O)N1CCc2[nH]c3ccc(C)cc3c2C1	-2.3	11.1	-0.4	-5.0	.	.
CCOC(=O)N1CCC(N(CCN(C)C)C(=S)Nc2ccc(OCC)cc2)CC1	-0.8	.	-3.0	.	.	.
OC(COCc1cccs1)CN1CCN(c2ccccn2)CC1 (stereo not drawn)	-1.5	19.7*	-0.9	8.8	-0.5	80.2*
O=S(=O)(NC1=NCCC1)c1cccc(NS(=O)(=O)c2ccc(OC(F)(F)F)cc2)c1	-1.4	3.8	0.3	-4.3	.	.
Cc1ccc(-c2csc(NC(=O)c3cccc(C)c3)c2C(=O)O)cc1	.	14.9*	.	-8.6	-0.5	-1.8
CC1(C)C2CCC(CN=C(N)CSS(=O)(=O)O)C1C2 (stereo not drawn)	.	9.1	.	.	.	.
COc1ccc(-c2cc(C(=O)N3CCCC3)no2)cc1OC	-1.8	22.5*	-3.1	-6.7	-0.5	0.6
COc1ccc(OC)c(Nc2cc(C)c3ccccc3n2)c1	-0.2	-4.6	0.3	0.5	.	.
BrC(/C=N/N1CCN(Cc2ccccc2)CC1)=C/c1ccccc1	-3.0	23.6*	-2.1	-10.5	-0.5	0.0
CCOCCn1c(SCC(=O)OCc2ccccc2)nc2c1c(=O)[nH]c(=O)n2C	.	17.1*	.	-7.4	0.0	0.7
COc1ccc(C(=O)Nc2ccc(OC)c([N+](=O)[O-])c2)cc1Br	-3.9	24.2*	-3.0	9.8	-0.5	13.8
CCCCC(NC(=O)c1ccc(C#N)cc1)C(=O)NCCC (stereo not drawn)	.	3.7	.	1.3	.	.
CC1CCCCN1CCCNC(=O)c1ccc2nc(N3CCCCC3)sc2c1 (stereo not drawn)	-5.6	17.4*	1.1	-4.2	-0.7	-5.5
CC(=O)c1ccc(Oc2cnccn2)cc1	-2.4	16.1*	-0.5	-6.8	-0.5	-2.3
Cc1ccc(S(=O)(=O)Nc2ccc(-c3csc(-c4ccccc4)n3)cc2)cc1	-1.3	9.0	-2.2	-6.8	.	.
Cc1ccc(-c2nc(S(=O)(=O)c3ccc(F)cc3)c(SCC(=O)NCC3CCCO3)o2)cc1 (stereo not drawn)	-1.5	-0.8	-2.5	7.5	.	.
COc1ccccc1C(=O)Nc1ccc(N2CCN(Cc3ccccc3)CC2)cc1	-2.7	1.7	7.1	-4.3	.	.
COC(=O)C[C@H]1C[C@H]2c3cc(NC(=O)Nc4ccc(F)cc4)ccc3O[C@H]2[C@@H](CO)O1	.	4.3	.	.	.	.
CCN(CC)CCCNC(=O)c1[nH]c2ccccc2c1Sc1ccc(Cl)cc1	-4.0	-13.8	-3.4	10.9	.	.
O=C1CN(C(=O)C2CCC(=O)N(CCc3ccc(Cl)cc3)C2)CCN1 (stereo not drawn)	-0.9	16.7*	-3.9	-2.5	-0.6	2.2
O=C1C=C(c2n[nH]nc2-c2ccccc2)C[C@@H](c2ccc(F)cc2)C1	.	15.4*	.	.	-0.7	-3.9

High-throughput results deposited in PubChem by several laboratories.
